Laboratory results taken from ChEMBL document CHEMBL1147663, “Structure-activity relationships of bifunctional peptides based on overlapping pharmacophores at opioid and cholecystokinin receptors” (J Med Chem, 2006).
The source made the active and inactive calls. The rule behind the calls is not given here.

Target: T1, Delta-type opioid receptor (Homo sapiens, UniProt P41143)
Experiment: Activity against [35S]GTP-gamma-S binding to human delta opioid receptor expressed in HN9.10 cells
Format: functional, cell-based
Conditions: not given
Summary of the method: (§1)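 Membranes (10 μg) from HN9.10 cells stably expressing hDOR or rMOR; various drug concentrations in duplicate or triplicate, 90 min at 30 °C in HEPES pH 7.4 with GDP, MgCl2, NaCl, 0.1 nM [35S]GTPγS; filtration, scintillation counting.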

T1 sequence (P41143 whole entry): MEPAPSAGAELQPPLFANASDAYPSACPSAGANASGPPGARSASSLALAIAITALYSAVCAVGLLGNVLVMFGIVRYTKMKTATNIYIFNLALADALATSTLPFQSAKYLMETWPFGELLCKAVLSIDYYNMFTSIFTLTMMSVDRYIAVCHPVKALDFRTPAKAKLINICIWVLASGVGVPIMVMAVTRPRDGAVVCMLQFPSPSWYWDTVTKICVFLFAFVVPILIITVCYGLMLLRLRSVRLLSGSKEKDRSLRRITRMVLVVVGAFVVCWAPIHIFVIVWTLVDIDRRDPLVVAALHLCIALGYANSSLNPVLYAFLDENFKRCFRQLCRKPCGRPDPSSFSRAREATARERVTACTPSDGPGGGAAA

Row | SMILES | EC50 | Emax
1 | CCCC[C@H](NC(=O)[C@H](Cc1c[nH]c2ccccc12)NC(=O)CNC(=O)[C@@H](Cc1ccccc1)NC(=O)[C@@H](N)Cc1ccc(O)cc1)C(=O)N[C@@H](CC(=O)O)C(=O)N[C@@H](Cc1ccccc1)C(N)=O | 0.9 nM | 170%
2 | CCCC[C@H](NC(=O)[C@@H](Cc1c[nH]c2ccccc12)NC(=O)CNC(=O)[C@@H](CCCC)NC(=O)[C@@H](N)Cc1ccc(O)cc1)C(=O)N[C@@H](CC(=O)O)C(=O)N[C@@H](Cc1ccccc1)C(N)=O | 4.1 nM | 75%

Target: T2, Gastrin/cholecystokinin type B receptor (Homo sapiens) (UniProt P32239)
T2 sequence (whole entry): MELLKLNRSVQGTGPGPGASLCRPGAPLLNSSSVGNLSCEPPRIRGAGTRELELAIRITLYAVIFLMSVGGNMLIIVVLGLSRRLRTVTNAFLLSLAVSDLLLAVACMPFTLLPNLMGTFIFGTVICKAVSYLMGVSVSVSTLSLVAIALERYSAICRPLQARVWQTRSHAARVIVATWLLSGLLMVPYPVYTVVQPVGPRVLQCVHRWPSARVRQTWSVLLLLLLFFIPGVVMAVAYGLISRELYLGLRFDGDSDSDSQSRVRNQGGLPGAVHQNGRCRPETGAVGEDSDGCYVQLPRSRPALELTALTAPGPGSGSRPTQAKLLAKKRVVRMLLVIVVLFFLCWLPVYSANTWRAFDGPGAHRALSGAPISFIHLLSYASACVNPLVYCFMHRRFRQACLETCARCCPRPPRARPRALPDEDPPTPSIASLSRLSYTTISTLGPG
Conditions: HEK293

Row | SMILES | Log EC50
3 | CCCC[C@H](NC(=O)[C@@H](Cc1c[nH]c2ccccc12)NC(=O)CNC(=O)[C@@H](CCCC)NC(=O)[C@@H](N)Cc1ccc(O)cc1)C(=O)N[C@@H](CC(=O)O)C(=O)N[C@@H](Cc1ccccc1)C(N)=O | inactive

Target: Mu-type opioid receptor (Cavia porcellus) (UniProt P97266)
Sequence (P97266 whole entry): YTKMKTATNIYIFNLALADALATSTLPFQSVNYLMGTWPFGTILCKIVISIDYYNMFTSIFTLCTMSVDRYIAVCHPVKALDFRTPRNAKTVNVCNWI
Experiment: Agonist activity at mu opioid receptor assessed as inhibition of electrically stimulated Hartley guinea pig ileum contraction at 1 uM
Format: functional, tissue-based
Conditions: not given
Summary of the method: (§2)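 Longitudinal muscle–myenteric plexus strips from male Hartley guinea pig ileum, 1 g tension, oxygenated Krebs at 37 °C; 0.1 Hz, 0.4 ms supramaximal stimulation. […] Integrity checked with 10 nM PL-017. Hill-equation fit, at least four tissues.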

Row | SMILES | inhibition
4 | CCCC[C@@H](C(=O)N[C@@H](CC(=O)O)C(=O)N[C@@H](Cc1ccccc1)C(N)=O)N(C)C(=O)[C@H](Cc1c[nH]c2ccccc12)NC(=O)CNC(=O)[C@@H]1CCCN1C(=O)[C@@H](N)Cc1ccc(O)cc1 | 1.2%

Target: Delta-type opioid receptor (Mus musculus) (UniProt P32300)
Sequence (P32300 whole entry): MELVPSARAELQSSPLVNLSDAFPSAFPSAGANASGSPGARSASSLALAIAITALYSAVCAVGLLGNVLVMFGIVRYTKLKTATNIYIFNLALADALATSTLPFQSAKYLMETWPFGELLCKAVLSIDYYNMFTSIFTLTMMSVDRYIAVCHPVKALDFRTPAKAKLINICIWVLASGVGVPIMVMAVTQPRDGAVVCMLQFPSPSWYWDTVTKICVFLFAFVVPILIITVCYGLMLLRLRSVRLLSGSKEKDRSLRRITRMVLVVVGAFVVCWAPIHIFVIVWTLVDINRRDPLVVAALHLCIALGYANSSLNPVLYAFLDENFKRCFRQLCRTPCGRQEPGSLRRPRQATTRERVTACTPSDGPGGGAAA
Experiment: Agonist activity at delta opioid receptor assessed as inhibition of electrically stimulated ICR mouse vas deferens contraction at 1 uM
Format: functional, tissue-based
Conditions: not given

Row | SMILES | inhibition
5 | CCCC[C@@H](C(=O)N[C@@H](CC(=O)O)C(=O)N[C@@H](Cc1ccccc1)C(N)=O)N(C)C(=O)[C@H](Cc1c[nH]c2ccccc12)NC(=O)CNC(=O)[C@@H]1CCCN1C(=O)[C@@H](N)Cc1ccc(O)cc1 | 5%

Target: T3, Cholecystokinin receptor type A (Homo sapiens, UniProt P32238)
T3 sequence (P32238 whole entry): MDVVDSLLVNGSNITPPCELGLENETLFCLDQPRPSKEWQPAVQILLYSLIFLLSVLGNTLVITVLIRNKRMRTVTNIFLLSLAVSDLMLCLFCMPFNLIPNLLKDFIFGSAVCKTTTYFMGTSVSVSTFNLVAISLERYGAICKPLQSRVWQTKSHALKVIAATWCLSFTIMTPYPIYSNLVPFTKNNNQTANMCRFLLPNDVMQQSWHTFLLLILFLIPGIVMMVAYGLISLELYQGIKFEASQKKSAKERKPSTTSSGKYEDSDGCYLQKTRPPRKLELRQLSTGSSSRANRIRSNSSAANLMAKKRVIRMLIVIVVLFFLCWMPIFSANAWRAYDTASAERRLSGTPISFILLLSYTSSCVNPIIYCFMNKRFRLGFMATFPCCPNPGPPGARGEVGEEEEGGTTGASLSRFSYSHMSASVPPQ
Experiment: Displacement of [125I]CCK-8(SO3) from human CCK1 receptor expressed in HEK293 cells
Format: cell-based
Conditions: not given

Row | SMILES | IC50 | Ki
6 | CCCC[C@H](NC(=O)[C@H](Cc1c[nH]c2ccccc12)NC(=O)CNC(=O)[C@@H](Cc1ccccc1)NC(=O)[C@@H](N)Cc1ccc(O)cc1)C(=O)N[C@@H](CC(=O)O)C(=O)N[C@@H](Cc1ccccc1)C(N)=O | 97.7 nM | 98 nM

Target: T4, Mu-type opioid receptor (Rattus norvegicus, UniProt P33535)
T4 sequence (P33535 whole entry): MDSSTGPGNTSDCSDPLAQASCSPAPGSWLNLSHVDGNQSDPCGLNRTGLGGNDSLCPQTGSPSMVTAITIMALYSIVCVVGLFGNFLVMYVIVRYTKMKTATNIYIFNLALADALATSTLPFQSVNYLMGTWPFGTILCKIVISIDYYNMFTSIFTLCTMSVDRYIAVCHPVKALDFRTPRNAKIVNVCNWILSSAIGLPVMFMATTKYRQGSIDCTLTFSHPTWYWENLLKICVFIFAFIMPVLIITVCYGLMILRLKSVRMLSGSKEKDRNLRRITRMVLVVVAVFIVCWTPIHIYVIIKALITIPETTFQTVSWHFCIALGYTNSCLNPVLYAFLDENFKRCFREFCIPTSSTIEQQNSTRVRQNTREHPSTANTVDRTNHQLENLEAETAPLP
Experiment: Displacement of [3H]DAMGO from rat mu opioid receptor expressed in HN9.10 cells
Format: cell-based
Conditions: not given
Summary of the method: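 HN9.10 cell membranes (50 μg) expressing rMOR, 10 test concentrations with 1.0 nM [3H]DAMGO in 50 mM Tris pH 7.4 with peptidase inhibitors and BSA, 3 h at 25 °C, duplicates; filtration, scintillation counting. Nonspecific with 10 μM naloxone. Ki by Cheng–Prusoff.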

Row | SMILES | IC50 | Ki
7 | CCCC[C@H](NC(=O)[C@H](Cc1c[nH]c2ccccc12)NC(=O)CNC(=O)[C@@H](Cc1ccccc1)NC(=O)[C@@H](N)Cc1ccc(O)cc1)C(=O)N[C@@H](CC(=O)O)C(=O)N[C@@H](Cc1ccccc1)C(N)=O | 79.4 nM | 34 nM
8 | CCCC[C@H](NC(=O)[C@@H](Cc1c[nH]c2ccccc12)NC(=O)CNC(=O)[C@@H](CCCC)NC(=O)[C@@H](N)Cc1ccc(O)cc1)C(=O)N[C@@H](CC(=O)O)C(=O)N[C@@H](Cc1ccccc1)C(N)=O | 631 nM | 270 nM

Target: Mu-type opioid receptor (Cavia porcellus, UniProt P97266)
Sequence (P97266 whole entry): as the sequence (P97266 whole entry) above
Experiment: Agonist activity at mu opioid receptor assessed as inhibition of electrically stimulated Hartley guinea pig ileum contraction
Format: functional, tissue-based
Conditions: not given
Summary of the method: as §2

Row | SMILES | IC50
9 | CCCC[C@H](NC(=O)[C@H](Cc1c[nH]c2ccccc12)NC(=O)CNC(=O)[C@@H](Cc1ccccc1)NC(=O)[C@@H](N)Cc1ccc(O)cc1)C(=O)N[C@@H](CC(=O)O)C(=O)N[C@@H](Cc1ccccc1)C(N)=O | 420 nM
10 | CCCC[C@H](NC(=O)[C@@H](Cc1c[nH]c2ccccc12)NC(=O)CNC(=O)[C@@H](CCCC)NC(=O)[C@@H](N)Cc1ccc(O)cc1)C(=O)N[C@@H](CC(=O)O)C(=O)N[C@@H](Cc1ccccc1)C(N)=O | 1000 nM

Target: T1, Delta-type opioid receptor
Experiment: Displacement of [3H]DPDPE from human delta opioid receptor expressed in HN9.10 cells
Format: cell-based
Conditions: not given
Summary of the method: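 HN9.10 cell membranes (50 μg) expressing hDOR, 10 test concentrations with 1.0 nM [3H]DPDPE in 50 mM Tris pH 7.4 with peptidase inhibitors and BSA, 3 h at 25 °C, duplicates; filtration, scintillation counting. Nonspecific with 10 μM naloxone. Ki by Cheng–Prusoff.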

Row | SMILES | IC50 | Ki
11 | CCCC[C@H](NC(=O)[C@H](Cc1c[nH]c2ccccc12)NC(=O)CNC(=O)[C@@H](Cc1ccccc1)NC(=O)[C@@H](N)Cc1ccc(O)cc1)C(=O)N[C@@H](CC(=O)O)C(=O)N[C@@H](Cc1ccccc1)C(N)=O | 0.427 nM | 0.2 nM
12 | CCCC[C@H](NC(=O)[C@@H](Cc1c[nH]c2ccccc12)NC(=O)CNC(=O)[C@@H](CCCC)NC(=O)[C@@H](N)Cc1ccc(O)cc1)C(=O)N[C@@H](CC(=O)O)C(=O)N[C@@H](Cc1ccccc1)C(N)=O | 47.9 nM | 20 nM
13 | CCCC[C@@H](C(=O)N[C@@H](CC(=O)O)C(=O)N[C@@H](Cc1ccccc1)C(N)=O)N(C)C(=O)[C@H](Cc1c[nH]c2ccccc12)NC(=O)CNC(=O)[C@@H]1CCCN1C(=O)[C@@H](N)Cc1ccc(O)cc1 | 3390 nM | 1500 nM

Target: T3, Cholecystokinin receptor type A
Experiment: Antagonist activity at CCK1 receptor expressed in HEK 293 cells assessed as accumulation of [3H]inositol phosphates by PI assay
Format: functional, cell-based, HEK293
Conditions: not given

Row | SMILES | EC50
14 | CCCC[C@H](NC(=O)[C@H](Cc1c[nH]c2ccccc12)NC(=O)CNC(=O)[C@@H](Cc1ccccc1)NC(=O)[C@@H](N)Cc1ccc(O)cc1)C(=O)N[C@@H](CC(=O)O)C(=O)N[C@@H](Cc1ccccc1)C(N)=O | 300 nM

Target: T4, Mu-type opioid receptor
Experiment: (§3) Activity against [35S]GTP-gamma-S binding to rat mu opioid receptor expressed in HN9.10 cells
Format: functional, cell-based
Conditions: not given
Summary of the method: as §1

Row | SMILES | EC50
15 | CCCC[C@H](NC(=O)[C@H](Cc1c[nH]c2ccccc12)NC(=O)CNC(=O)[C@@H](Cc1ccccc1)NC(=O)[C@@H](N)Cc1ccc(O)cc1)C(=O)N[C@@H](CC(=O)O)C(=O)N[C@@H](Cc1ccccc1)C(N)=O | 1.4 nM
16 | CCCC[C@H](NC(=O)[C@@H](Cc1c[nH]c2ccccc12)NC(=O)CNC(=O)[C@@H](CCCC)NC(=O)[C@@H](N)Cc1ccc(O)cc1)C(=O)N[C@@H](CC(=O)O)C(=O)N[C@@H](Cc1ccccc1)C(N)=O | 20 nM

Target: Mu-type opioid receptor (Rattus norvegicus) (UniProt P33535)
Sequence (P33535 whole entry): as the sequence (P33535 whole entry) above
Experiment: as §3
Format: functional, cell-based
Conditions: not given
Summary of the method: as §1

Row | SMILES | Emax
17 | CCCC[C@H](NC(=O)[C@H](Cc1c[nH]c2ccccc12)NC(=O)CNC(=O)[C@@H](Cc1ccccc1)NC(=O)[C@@H](N)Cc1ccc(O)cc1)C(=O)N[C@@H](CC(=O)O)C(=O)N[C@@H](Cc1ccccc1)C(N)=O | 180%
18 | CCCC[C@H](NC(=O)[C@@H](Cc1c[nH]c2ccccc12)NC(=O)CNC(=O)[C@@H](CCCC)NC(=O)[C@@H](N)Cc1ccc(O)cc1)C(=O)N[C@@H](CC(=O)O)C(=O)N[C@@H](Cc1ccccc1)C(N)=O | 110%

Target: T5, Gastrin/cholecystokinin type B receptor (Homo sapiens, UniProt P32239)
T5 sequence (P32239 whole entry): T2 sequence (whole entry)
Experiment: Displacement of [125I]CCK-8(SO3) from human CCK2 receptor expressed in HEK293 cells
Format: cell-based
Conditions: not given

Row | SMILES | IC50 | Ki
19 | CCCC[C@H](NC(=O)[C@H](Cc1c[nH]c2ccccc12)NC(=O)CNC(=O)[C@@H](Cc1ccccc1)NC(=O)[C@@H](N)Cc1ccc(O)cc1)C(=O)N[C@@H](CC(=O)O)C(=O)N[C@@H](Cc1ccccc1)C(N)=O | 25.7 nM | 26 nM
20 | CCCC[C@H](NC(=O)[C@@H](Cc1c[nH]c2ccccc12)NC(=O)CNC(=O)[C@@H](CCCC)NC(=O)[C@@H](N)Cc1ccc(O)cc1)C(=O)N[C@@H](CC(=O)O)C(=O)N[C@@H](Cc1ccccc1)C(N)=O | 2190 nM | 2200 nM
21 | CCCC[C@@H](C(=O)N[C@@H](CC(=O)O)C(=O)N[C@@H](Cc1ccccc1)C(N)=O)N(C)C(=O)[C@H](Cc1c[nH]c2ccccc12)NC(=O)CNC(=O)[C@@H]1CCCN1C(=O)[C@@H](N)Cc1ccc(O)cc1 | 0.219 nM | 0.22 nM

Target: Delta-type opioid receptor (Mus musculus, UniProt P32300)
Sequence (P32300 whole entry): as the sequence (P32300 whole entry) above
Experiment: Agonist activity at delta opioid receptor assessed as inhibition of electrically stimulated ICR mouse vas deferens contraction
Format: functional, tissue-based
Conditions: not given
Summary of the method: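 Vas deferens from male ICR mice, in 20 mL baths at 0.5 g tension, Mg-free oxygenated Krebs, 37 °C; electrical stimulation 0.1 Hz, 2.0 ms pulses, supramaximal voltage. Cumulative addition to maximal inhibition; integrity checked with 10 nM DPDPE. IC50 by Hill-equation nonlinear least-squares fit, at least four tissues.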

Row | SMILES | IC50
22 | CCCC[C@H](NC(=O)[C@H](Cc1c[nH]c2ccccc12)NC(=O)CNC(=O)[C@@H](Cc1ccccc1)NC(=O)[C@@H](N)Cc1ccc(O)cc1)C(=O)N[C@@H](CC(=O)O)C(=O)N[C@@H](Cc1ccccc1)C(N)=O | 12 nM
23 | CCCC[C@H](NC(=O)[C@@H](Cc1c[nH]c2ccccc12)NC(=O)CNC(=O)[C@@H](CCCC)NC(=O)[C@@H](N)Cc1ccc(O)cc1)C(=O)N[C@@H](CC(=O)O)C(=O)N[C@@H](Cc1ccccc1)C(N)=O | 310 nM

Target: T5, Gastrin/cholecystokinin type B receptor
Experiment: Antagonist activity at CCK2 receptor expressed in HEK293 cells assessed as accumulation of [3H]inositol phosphates by PI assay
Format: functional, cell-based
Conditions: not given

Row | SMILES | EC50
24 | CCCC[C@H](NC(=O)[C@H](Cc1c[nH]c2ccccc12)NC(=O)CNC(=O)[C@@H](Cc1ccccc1)NC(=O)[C@@H](N)Cc1ccc(O)cc1)C(=O)N[C@@H](CC(=O)O)C(=O)N[C@@H](Cc1ccccc1)C(N)=O | 110 nM
